# Test results as given in ChEMBL document CHEMBL1158577, “Role of hydrophobic substituents on the terminal nitrogen of histamine in receptor binding and agonist activity: development of an orally active histamine type 3 receptor agonist and evaluation of its antistress activity in mice” (J Med Chem, 2010).
# Tests used:
# Histamine H3 receptor [1] = molecular target: T1, Histamine H3 receptor (Homo sapiens, UniProt Q9Y5N1); experiment: Displacement of [3H[N-alpha-methylhistamine form human recombinant histamine H3 receptor expressed in CHO cells after 1 hr by liquid scintillation counting; format: cell-based
# T1 sequence (Q9Y5N1 whole entry): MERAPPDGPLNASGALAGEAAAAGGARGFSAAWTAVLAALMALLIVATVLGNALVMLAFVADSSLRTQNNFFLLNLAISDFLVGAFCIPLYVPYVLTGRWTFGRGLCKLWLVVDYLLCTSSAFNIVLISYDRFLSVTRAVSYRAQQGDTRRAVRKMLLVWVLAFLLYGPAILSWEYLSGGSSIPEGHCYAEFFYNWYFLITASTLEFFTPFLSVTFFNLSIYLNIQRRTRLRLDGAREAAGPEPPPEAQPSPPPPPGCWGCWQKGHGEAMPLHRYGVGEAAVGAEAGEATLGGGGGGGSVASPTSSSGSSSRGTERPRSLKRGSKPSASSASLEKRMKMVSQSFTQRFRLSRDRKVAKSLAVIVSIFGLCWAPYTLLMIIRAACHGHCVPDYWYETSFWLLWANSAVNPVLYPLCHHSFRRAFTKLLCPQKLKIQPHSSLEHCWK
# How it was run: (§1)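 Used CHO cells stably expressing the human H3R for both affinity (pKi) and functional agonist measurements. Each value is the mean ± SEM of n = 3.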
# Histamine H3 receptor [2] = molecular target: T1, Histamine H3 receptor; experiment: Agonist activity at human recombinant histamine H3 receptor expressed in CHO cells assessed as [35S]GTPgammaS binding at 10 nM after 1 hr by liquid scintillation counting relative to (R)-alpha-methylhistamine; format: functional, cell-based
# How it was run: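 CHO cells stably expressing human H3R. Agonist response is given as a percent of the response to the reference H3R agonist. Results are mean ± SEM, n = 3.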
# Histamine H3 receptor [3] = molecular target: T1, Histamine H3 receptor; experiment: Agonist activity at human recombinant histamine H3 receptor expressed in CHO cells assessed as [35S]GTPgammaS binding after 1 hr by liquid scintillation counting; format: functional, cell-based; conditions: read-out: EC50; how it was run: as §1
# Mus musculus [4] = experiment: Antistress activity against isolation-induced aggressive behavior in ICR mouse assessed as duration of attacks to intruder mouse at 30 mg/kg, po measured for 10 mins by resident-intruder test (RVb = 54.5 +/- 6.7 sec); format: functional
# Mus musculus [5] = experiment: Antistress activity against isolation-induced aggressive behavior in ICR mouse assessed as duration of attacks to intruder mouse at 7.5 mg/kg, po measured for 10 mins by resident-intruder test (RVb = 54.5 +/- 6.7 sec); format: functional
# Mus musculus [6] = experiment: In-vivo agonist activity at histamine H3 receptor in ddY mouse assessed as N-tele-methylhistamine level per gram of brain at 1 mg/kg, po by gas chromatography (RVb = 315 +/- 20 ng); format: functional, organism-based; set-up: dose 1 mg/kg
# Mus musculus [7] = experiment: In-vivo agonist activity at histamine H3 receptor in ddY mouse assessed as N-tele-methylhistamine level per gram of brain at 5 mg/kg, po by gas chromatography (RVb = 315 +/- 20 ng); format: functional, organism-based; set-up: dose 5 mg/kg
# Mus musculus [8] = experiment: In-vivo agonist activity at histamine H3 receptor in ddY mouse assessed as N-tele-methylhistamine level per gram of brain at 30 mg/kg, po by gas chromatography (RVb = 315 +/- 20 ng); format: functional, organism-based; set-up: dose 30 mg/kg
Structure (SMILES),Ki (Histamine H3 receptor [1]) [nM],Activity (Histamine H3 receptor [2]) [%],EC50 (Histamine H3 receptor [3]) [nM],further results
COc1ccc(NCCc2c[nH]cn2)cc1,24,56,65,–
COCCCC/C(=N\OCCN)c1ccc(C(F)(F)F)cc1 [FLUVOXAMINE],–,–,–,Time (Mus musculus [4]): 19.9 s; Time (Mus musculus [5]): 30.7 s
CC(C)(C)c1cccc(NCCc2c[nH]cn2)c1,2.2,48,4.6,–
c1nc(CCNC2CCCCC2)c[nH]1,1600,31,3400,–
N=C(N)SCCc1c[nH]cn1,–,91,–,Nτ-methylhistamine level (Mus musculus [6]): 239 ng/g; Nτ-methylhistamine level (Mus musculus [7]): 133 ng/g; Nτ-methylhistamine level (Mus musculus [8]): 98 ng/g
Cc1ccc(NCCc2c[nH]cn2)cc1C,–,59,–,–
NCCc1c[nH]cn1 [HISTAMINE],–,110,–,–
N=C(N)SCCc1cnc[nH]1 [IMETIT],0.57,–,2.4,–
CC(C)(C)c1ccc(NCCc2cnc[nH]2)cc1,0.89,–,1.6,–
